≈ marks a conversion by molar mass, not a printed value. Calls of active or inactive are those of the source. The calls are words filed in the database; no cut-off is given here.
Experiments:
Cryptococcus neoformans [1] = assay: Antimicrobial activity against Cryptococcus neoformans ATCC 90112 by broth micro dilution assay; type: functional
Candida albicans [2] = assay: Antimicrobial activity against Candida albicans ATCC 90028 by broth micro dilution assay; type: functional
Streptococcus pneumoniae [3] = assay: Antimicrobial activity against Streptococcus pneumoniae ATCC 6303 at 64 ug/mL by broth micro dilution assay; type: functional, organism-based
Micrococcus luteus [4] = assay: Antimicrobial activity against Micrococcus luteus presque Isle 456 at 64 ug/mL by broth micro dilution assay; type: functional, organism-based
Staphylococcus aureus = assay: Antimicrobial activity against Staphylococcus aureus at 64 ug/mL by broth micro dilution assay; type: functional, organism-based
Enterococcus faecalis = assay: Antimicrobial activity against Enterococcus faecalis at 64 ug/mL by broth micro dilution assay; type: functional, organism-based
Escherichia coli = assay: Antimicrobial activity against Escherichia coli at 64 ug/mL by broth micro dilution assay; type: functional, organism-based
Enterobacter cloacae = assay: Antimicrobial activity against Enterobacter cloacae at 64 ug/mL by broth micro dilution assay; type: functional, organism-based
[5] = tested on: Stenotrophomonas maltophilia; assay: Antimicrobial activity against Stenotrophomonas maltophilia at 64 ug/mL by broth micro dilution assay; type: functional, organism-based
Neisseria gonorrhoeae = assay: Antimicrobial activity against Neisseria gonorrhoeae at 64 ug/mL by broth micro dilution assay; type: functional, organism-based
P388 = assay: Growth inhibition of mouse P388 cells after 48 hrs; type: functional; conditions: P388, 48 h, read-out: ED50 (the source's name)
Summary of the method: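 Murine P388 leukemia cells were preincubated 24 h in Fisher medium with 10% horse serum, then exposed to serial compound dilutions for 48 h. Cells were counted on an electronic particle counter, and ED50 for growth inhibition was calculated from the counts.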

BXPC-3 = assay: Growth inhibition of humanBxPC3 cells after 48 hrs; type: functional; conditions: Homo sapiens, BXPC-3, 48 h
Summary of the method: (§1)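 NCI sulforhodamine B assay. Cells in RPMI1640 with 5% fetal bovine serum were seeded and incubated 24 h, then exposed to serial dilutions for 48 h. Plates were TCA-fixed, SRB-stained and read for optical density. GI50 is the concentration giving 50% reduction in net protein increase, calculated from OD data.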

MCF7 = assay: Growth inhibition of human MCF7 cells after 48 hrs; type: functional; conditions: MCF7, 48 h; summary of the method: as §1
SF-268 = assay: Growth inhibition of human SF268 cells after 48 hrs; type: functional; conditions: SF-268, 48 h; summary of the method: as §1
NCI-H460 = assay: Growth inhibition of human NCI-H460 cells after 48 hrs; type: functional; conditions: NCI-H460, 48 h; summary of the method: as §1
KM-20L2 = assay: Growth inhibition of human KM20L2 cells after 48 hrs; type: functional; conditions: KM-20L2, 48 h; summary of the method: as §1
DU-145 = assay: Growth inhibition of human DU145 cells after 48 hrs; type: functional; conditions: DU-145, 48 h; summary of the method: as §1
Streptococcus pneumoniae [6] = assay: Antimicrobial activity against Streptococcus pneumoniae ATCC 6303 by broth micro dilution assay; type: functional
Candida albicans [7] = assay: Antimicrobial activity against Candida albicans ATCC 90028 at 64 ug/mL by broth micro dilution assay; type: functional, organism-based
Micrococcus luteus [8] = assay: Antimicrobial activity against Micrococcus luteus presque Isle 456 by broth micro dilution assay; type: functional
Summary of the method: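 NCCLS broth microdilution. Compounds reconstituted in a small volume of sterile DMSO and diluted in the appropriate medium immediately before testing. MIC read as the lowest concentration giving no visible growth (optically clear). Assays repeated on separate days.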

Cryptococcus neoformans [9] = assay: Antimicrobial activity against Cryptococcus neoformans ATCC 90112 at 64 ug/mL by broth micro dilution assay; type: functional, organism-based

SMILES | MIC (Cryptococcus neoformans [1]) | MIC (Candida albicans [2]) | Activity (Streptococcus pneumoniae [3]) | Activity (Micrococcus luteus [4]) | Activity (Staphylococcus aureus) | Activity (Enterococcus faecalis) | Activity (Escherichia coli) | Activity (Enterobacter cloacae) | Activity [5] | Activity (Neisseria gonorrhoeae) | EC50 (P388) | GI50 (BXPC-3) | GI50 (MCF7) | GI50 (SF-268) | GI50 (NCI-H460) | GI50 (KM-20L2) | GI50 (DU-145) | MIC (Streptococcus pneumoniae [6]) | further results
C=C1CC[C@@]2(OC1)O[C@H]1C[C@H]3[C@@H]4CC=C5C[C@@H](O[C@@H]6O[C@H](CO)[C@@H](O[C@@H]7O[C@@H](C)[C@H](O)[C@@H](O)[C@H]7O)[C@H](O)[C@H]6O[C@@H]6O[C@@H](C)[C@H](O)[C@@H](O)[C@H]6O)CC[C@]5(C)[C@H]4CC[C@]3(C)[C@H]1[C@@H]2C [SANSEVISTATIN 1] | 1 µg/mL (≈ 1.15 µM) | 2 µg/mL (≈ 2.31 µM) | inactive | inactive | inactive | inactive | inactive | inactive | inactive | inactive | 1.6 µg/mL (≈ 1.85 µM) | 1.1 µg/mL (≈ 1.27 µM) | 1.1 µg/mL (≈ 1.27 µM) | 1.3 µg/mL (≈ 1.5 µM) | 0.43 µg/mL (≈ 0.496 µM) | 0.47 µg/mL (≈ 0.542 µM) | 1 µg/mL (≈ 1.15 µM) | – | –
C[C@@H]1CC[C@@]2(OC1)O[C@H]1C[C@H]3[C@@H]4CC=C5C[C@@H](O[C@@H]6O[C@H](CO)[C@@H](O[C@@H]7OC[C@@H](O)[C@H](O)[C@H]7O)[C@H](O)[C@H]6O[C@@H]6O[C@@H](C)[C@H](O)[C@@H](O)[C@H]6O)CC[C@]5(C)[C@H]4CC[C@]3(C)[C@H]1[C@@H]2C | 2 µg/mL (≈ 2.34 µM) | 4 µg/mL (≈ 4.68 µM) | inactive | inactive | inactive | inactive | inactive | inactive | inactive | inactive | 2.6 µg/mL (≈ 3.04 µM) | 1.7 µg/mL (≈ 1.99 µM) | 1.4 µg/mL (≈ 1.64 µM) | 1.3 µg/mL (≈ 1.52 µM) | 1.2 µg/mL (≈ 1.4 µM) | 0.5 µg/mL (≈ 0.585 µM) | 1.1 µg/mL (≈ 1.29 µM) | – | –
C[C@@H]1CC[C@@]2(OC1)O[C@H]1C[C@H]3[C@@H]4CC=C5C[C@@H](O[C@@H]6O[C@H](CO)[C@@H](O[C@@H]7OC[C@H](O)[C@H](O)[C@H]7O)[C@H](O)[C@H]6O[C@@H]6O[C@@H](C)[C@H](O)[C@@H](O)[C@H]6O)CC[C@]5(C)[C@H]4CC[C@]3(C)[C@H]1[C@@H]2C [SANSEVISTATIN 2] | 1 µg/mL (≈ 1.17 µM) | – | – | inactive | inactive | inactive | inactive | inactive | inactive | inactive | 1.7 µg/mL (≈ 1.99 µM) | 0.93 µg/mL (≈ 1.09 µM) | 0.62 µg/mL (≈ 0.725 µM) | 0.68 µg/mL (≈ 0.795 µM) | 0.26 µg/mL (≈ 0.304 µM) | 0.22 µg/mL (≈ 0.257 µM) | 0.42 µg/mL (≈ 0.491 µM) | 32 µg/mL (≈ 37.4 µM) | Activity (Candida albicans [7]): inactive
C[C@@H]1CC[C@@]2(OC1)O[C@H]1C[C@H]3[C@@H]4CC=C5C[C@@H](O[C@@H]6O[C@H](CO)[C@@H](O[C@@H]7O[C@@H](C)[C@H](O)[C@@H](O)[C@H]7O)[C@H](O)[C@H]6O[C@@H]6O[C@@H](C)[C@H](O)[C@@H](O)[C@H]6O)CC[C@]5(C)[C@H]4CC[C@]3(C)[C@H]1[C@@H]2C [DIOSCIN] | 1 µg/mL (≈ 1.15 µM) | 2 µg/mL (≈ 2.3 µM) | – | – | inactive | inactive | inactive | inactive | inactive | inactive | 1.5 µg/mL (≈ 1.73 µM) | 1.1 µg/mL (≈ 1.27 µM) | 1.6 µg/mL (≈ 1.84 µM) | 1.2 µg/mL (≈ 1.38 µM) | 1.6 µg/mL (≈ 1.84 µM) | 1.6 µg/mL (≈ 1.84 µM) | 1.6 µg/mL (≈ 1.84 µM) | 32 µg/mL (≈ 36.8 µM) | MIC (Micrococcus luteus [8]): 4 µg/mL (≈ 4.6 µM)
C[C@@H]1CC[C@@]2(OC1)O[C@H]1C[C@H]3[C@@H]4CC=C5C[C@@H](O[C@@H]6O[C@H](CO)[C@@H](O)[C@H](O)[C@H]6O[C@@H]6O[C@@H](C)[C@H](O)[C@@H](O)[C@H]6O)CC[C@]5(C)[C@H]4CC[C@]3(C)[C@H]1[C@@H]2C [OPHIOPOGONIN C] | 1 µg/mL (≈ 1.38 µM) | 2 µg/mL (≈ 2.77 µM) | – | inactive | inactive | inactive | inactive | inactive | inactive | inactive | 1.5 µg/mL (≈ 2.07 µM) | 1.8 µg/mL (≈ 2.49 µM) | 2 µg/mL (≈ 2.77 µM) | 1.8 µg/mL (≈ 2.49 µM) | 1.8 µg/mL (≈ 2.49 µM) | 1.7 µg/mL (≈ 2.35 µM) | 1.6 µg/mL (≈ 2.21 µM) | 16 µg/mL (≈ 22.1 µM) | –
C[C@@H]1CC[C@@]2(OC1)O[C@H]1C[C@H]3[C@@H]4CC=C5C[C@@H](O)CC[C@]5(C)[C@H]4CC[C@]3(C)[C@H]1[C@@H]2C [DISOGENIN] | – | – | inactive | – | inactive | inactive | inactive | inactive | inactive | inactive | 4.3 µg/mL (≈ 10.4 µM) | > 10 µg/mL | > 10 µg/mL | > 10 µg/mL | > 10 µg/mL | > 10 µg/mL | 8.5 µg/mL (≈ 20.5 µM) | – | MIC (Micrococcus luteus [8]): 32 µg/mL (≈ 77.2 µM); Activity (Cryptococcus neoformans [9]): inactive; Activity (Candida albicans [7]): inactive
C[C@@H]1CC[C@@]2(OC1)O[C@H]1C[C@H]3[C@@H]4[C@H](O)C=C5C[C@@H](O[C@@H]6O[C@H](CO)[C@@H](O)[C@H](O)[C@H]6O[C@@H]6O[C@@H](C)[C@H](O)[C@@H](O)[C@H]6O)CC[C@]5(C)[C@H]4CC[C@]3(C)[C@H]1[C@@H]2C [SANSEVIERIN A] | 64 µg/mL (≈ 86.6 µM) | 64 µg/mL (≈ 86.6 µM) | inactive | inactive | inactive | inactive | inactive | inactive | inactive | inactive | > 10 µg/mL | > 10 µg/mL | > 10 µg/mL | > 10 µg/mL | > 10 µg/mL | > 10 µg/mL | > 10 µg/mL | – | –

— ChEMBL document CHEMBL1158762, “Antineoplastic agents. 534. isolation and structure of sansevistatins 1 and 2 from the African Sansevieria ehrenbergii” (2005)
